From PubChem BioAssay
A selection: hits, their analogues and other compounds. The true share with any hit is near 2.3%.
PP5 primary – blocks human protein phosphatase 5 activity | P53041 | purified PP5c, OMFP substrate fluorescence | inhibition, % at 6.7 µM | 320,000 tested, 0.18% active | AID 1987;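 active = inhibition above the campaign's mean inhibition across all tested compounds plus 3 SD, cut at about 9.5% in these data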;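 note: 0% = DMSO only and 100% = 100 µM cantharidin control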
PREPL inh – human PREPL enzyme inhibition. inhibition, % at 5.96 µM. Q4J6C6. 320,000 tested, 0.68% active. recombinant PREPL, fluorescence polarization activity-based probe;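 note: 0% = enzyme with DMSO and 100% = wells lacking enzyme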
UBC13 inh – blocks human UBC13 polyubiquitin chain formation. 330,000 tested, 0.47% active. inhibition, % at 20 µM. TR-FRET. P61088. AID 485273; in the data active = inhibition above about 45%, passing the limit was not always enough; inconclusive = no clear call, values can overlap the other calls
Target sequence (P61088 whole entry, looked up): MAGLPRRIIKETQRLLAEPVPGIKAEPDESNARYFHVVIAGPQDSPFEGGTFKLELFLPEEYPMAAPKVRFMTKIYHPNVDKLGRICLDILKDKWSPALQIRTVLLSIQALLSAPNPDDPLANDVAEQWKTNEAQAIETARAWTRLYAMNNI
CTSL1 counter – cathepsin L1 inhibition, PFM18AAP counter-screen. recombinant F. hepatica cathepsin L1, Z-Leu-Arg-MCA fluorescence. inhibition, % at 5.96 µM. 300,000 tested, 0.49% active. AID 1906;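 active = inhibition above the mean of all tested compounds plus 3 SD, set per screening campaign, cut at about 17% in these data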;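 note: 0% = plate median of test compound wells and 100% = 1 µM Z-Phe-Ala-diazomethylketone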
PP1 inh – blocks human PP1-alpha phosphatase, a PP5 counter-screen. P62136. purified PP1alpha, OMFP fluorescence. inhibition, % at 6.7 µM. 320,000 tested, 0.9% active. AID 2235;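 active = inhibition above the mean inhibition of all tested compounds plus 3 SD, computed separately for each screening campaign, cut at about 15% in these data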
Target sequence (P62136 whole entry, looked up): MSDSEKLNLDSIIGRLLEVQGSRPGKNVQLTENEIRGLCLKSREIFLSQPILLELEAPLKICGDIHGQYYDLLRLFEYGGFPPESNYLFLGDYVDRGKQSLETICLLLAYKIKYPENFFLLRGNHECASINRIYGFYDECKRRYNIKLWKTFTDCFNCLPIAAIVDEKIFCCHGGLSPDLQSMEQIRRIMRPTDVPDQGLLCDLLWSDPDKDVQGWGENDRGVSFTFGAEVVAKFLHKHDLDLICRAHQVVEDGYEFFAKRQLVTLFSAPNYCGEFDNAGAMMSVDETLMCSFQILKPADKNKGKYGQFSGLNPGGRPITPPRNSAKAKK
UCH37 DUB inh – human UCH37 deubiquitinating enzyme inhibition; Q9Y5K5; purified proteasome/UCH37, Ub-AMC cleavage fluorescence; 330,000 tested, 0.33% active; inhibition, % (concentration not given with the values);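 active = mean inhibition over replicate wells above about 20%, limit read from the data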;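 note: 0% = compound-free wells with enzyme and 100% = wells lacking proteasome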
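Material: Human UCH37 enzyme supplied as purified proteasome complex | Schedule: 30 min preincubation with enzyme, 25 min cleavage at room temperature | Detection: AMC fluorescence 355/460 nm | Measure: % inhibition of Ub-AMC cleavage fluorescence | Controls: Wells without proteasome as full block, compound-free enzyme plus substrate as uninhibited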
PREPL confirm – confirmation of human PREPL enzyme inhibitors; 2,000 tested, 67% active; recombinant PREPL, fluorescence polarization activity probe; shares compounds with PREPL inh; inhibition, % at 5.96 µM;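 note: 0% = protein with DMSO and 100% = wells lacking protein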
Active calls of the source: *; u = inconclusive; x = no result shown. Cut-off read from the data, not from the text of the source, unless noted: active = inhibition above about 43%; inactive = the rest.

SMILES	PP5 primary	PREPL inh	UBC13 inh	CTSL1 counter	PP1 inh	UCH37 DUB inh	PREPL confirm
COc1ccc(CSc2ccc(-c3nc4ccccn4c3NCc3ccccc3)cc2OC)cc1	1.4	49.3*	3.5	-0.2	10.1	-222.6	41.2
CN(C)S(=O)(=O)c1cccc(-c2csc(=Nc3ccccc3)n2CCCN2CCOCC2)c1	0.6	56.3*	12.5	0.5	-0.9	3.8	55.2*
C#CCOCCOCCOCCNc1nc(N2CCN(C(=O)[C@H](CCCCN)n3cc([C@@H](N)CO)nn3)CC2)nc(N2CCN(C(=O)[C@H](Cc3ccc(O)cc3)n3cc([C@@H](N)CC(C)C)nn3)CC2)n1	3.6	5.5	39.0	-0.6	0.0	0.6	x
O=C(COc1ccc(Cl)cc1Cl)OCC(=O)N1CCCc2ccccc21	0.4	-17.2	5.5	-6.7	2.5	3.6	x
COc1cc(NC(=O)CN2CCN(c3ccccc3F)CC2)c(C)cc1[N+](=O)[O-]	2.1	54.5*	-10.4	-5.8	-4.6	2.7	69.0*
Cc1ccc(N(CC(=O)NN=Cc2ccc(OC3CSC3)cc2)S(=O)(=O)c2ccccc2)c(C)c1	x	x	x	x	x	3.1	x
CCC(=NNC(=O)c1c(C)nc2ccccn12)c1ccc(Cl)cc1	x	x	x	x	x	9.0	x
COc1ccc(N2CCN(c3oc(-c4ccco4)nc3C#N)CC2)cc1	3.2	43.8*	5.9	1.4	-4.1	-0.6	35.4
O=C(c1cccc([N+](=O)[O-])c1)N1CCN(c2ccc(Cl)cc2)CC1	3.9	51.4*	6.6	2.2	-1.7	-0.6	38.9
O=C(NN=Cc1ccc(O)cc1O)NC12CC3CC(CC(C3)C1)C2	x	x	x	x	x	-1.4	x
O=C(NCc1ccccc1)c1nc(S(=O)(=O)Cc2ccccc2)ncc1Cl	2.4	5.9	14.9	-1.3	-1.6	3.8	x
Cc1ccc(C(=O)c2ccccc2C(=O)O)c(O)c1	-0.9	1.7	5.8	1.6	-4.6	1.5	x
CCN1CCN(c2ccc(NC(=O)COc3ccc(Cl)cc3C)cc2)CC1	x	43.5*	12.8	x	x	5.0	53.0*
COc1ccc(C2CCCN2C(=S)Nc2cccc(Cl)c2C)cc1OC (stereo not drawn)	1.6	49.5*	-2.1	1.8	-1.8	5.2	41.1
CN=c1scc(-c2ccc(F)cc2)n1N=Cc1ccc(O)c(O)c1	x	x	x	x	x	1.2	x
CCn1c(=O)c(C(=O)Nc2ccc(C)cc2C)c(O)c2ccccc21	-2.1	46.9*	14.7	2.5	-4.1	-251.5	5.7
CCN(CCO)c1ncnc2c1sc1nc(C(C)C)c3c(c12)CC(C)(C)OC3	2.7	-11.5	13.8	2.2	-0.1	-53.1	x
COc1cc(/C=C2/C(=N)N3OC(C)=CC3=NC2=O)ccc1OC(=O)c1ccco1	2.0	46.3*	5.4	-3.1	-4.2	1.2	60.3*
Cc1occc1-c1nnc(SCc2nc3ccccc3c(=O)n2CC#N)n1C	0.5	43.2*	3.4	-2.8	0.9	3.1	39.8
Cc1ccccc1C(=O)N1CCN(c2ccc(NC(=O)CSc3ccc(Cl)cc3)cc2)CC1	4.7	64.9*	-10.1	4.4	5.7	0.7	50.5*
COc1ccc(NC(=O)c2sc3ncn(CC(=O)N4CCN(c5ccccn5)CC4)c(=O)c3c2C)cc1OC	0.1	58.4*	-8.0	8.5	-7.0	2.5	49.3*
CCCCCCn1cc(C(=O)O)c(=O)c2cc(F)c(N3CCN(C(=O)OCC)CC3)cc21	-0.7	14.4	22.6	-2.0	3.0	-147.5	x
N#Cc1nc(Cc2ccccc2)oc1NCc1cccnc1	-0.8	16.3	11.2	1.8	-3.0	-0.1	x
COc1ccccc1Sc1ccccc1C=NNC(N)=O	x	x	x	x	x	4.2	x
O=c1c2ccccc2c(C=NCCCN2CCOCC2)c(O)n1Cc1ccc2c(c1)OCO2	1.3	43.7*	20.6	2.3	-1.6	3.8	27.4
SMILES	PP5 primary	PREPL inh	UBC13 inh	CTSL1 counter	PP1 inh	UCH37 DUB inh	PREPL confirm
CC(CCc1oc2c(Br)cc(Br)cc2c1-c1ccc(C)o1)=NO	x	x	x	x	x	0.8	x
COc1ccc(-c2cn(Cc3ccc(C(N)=O)cc3)c(CCN)n2)cc1	1.6	46.1*	0.1	-1.5	-3.2	-1.3	41.3
O=C(O)c1ccccc1NS(=O)(=O)c1ccc(NN=Cc2cccc(Cl)c2)c([N+](=O)[O-])c1	x	53.4*	-46.8	x	x	15.7	44.7*
CCN(c1ccccc1)S(=O)(=O)c1ccc(C(=O)Nc2nnc(COC)o2)cc1	0.0	2.3	-8.5	-0.5	14.3	1.5	x
COc1cc(NC(=O)C[n+]2ccc(C(=O)c3ccccc3)cc2)cc(OC)c1	x	49.2*	-1.7	x	x	5.4	34.2
Oc1ccc(/C=N/Nc2ccnc3cc(Cl)ccc23)cc1O	1.5	54.5*	-8.1	-3.4	6.9	x	35.6
Cc1cccc(NC(=S)NC(=NS(=O)(=O)c2ccccc2)c2ccccc2)c1	x	x	x	x	x	4.0	x
Cc1ccc2c(c1)-c1c(cnn1CC(=O)NC(C)CCc1ccco1)CO2 (stereo not drawn)	5.1	-7.4	-8.2	0.3	0.7	1.3	x
O=C(Nc1ccc(C(=O)O)cc1)/C(=C\C=C\c1ccccc1)NC(=O)c1ccccc1Cl	2.5	5.3	-19.9	10.4	6.3	18.1	x
Cc1ccc2c(c1)C1CN(C)CCC1N2Sc1ccccc1[N+](=O)[O-] (stereo not drawn)	1.7	45.1*	-4.5	2.0	0.7	x	38.1
NC(=S)N/N=C\c1ccccc1OCc1ccccc1	-0.5	-4.5	6.6	12.1	-4.3	x	x
O=c1cc(CN2CCCc3ccccc32)nc2sccn12	-4.5	50.9*	2.4	-0.4	0.8	-6.0	18.8
CC(=NNS(=O)(=O)c1ccc(Cl)cc1)c1ccncc1	x	x	x	x	x	-0.6	x
COc1cc2c(C#N)c(N3CCc4ccccc4C3)nc(N)c2c(N)n1	6.6	49.3*	-4.3	4.2	5.7	-202.4	53.8*
O=C(CNc1cccc2ccccc12)NN=C/C(Br)=C/c1ccccc1	x	x	x	x	x	-4.1	x
O=C(NCc1ccccc1)c1ccc2c(c1)S(=O)(=O)c1cc(Cl)ccc1C2=O	1.3	34.2	14.5	x	3.0	5.5	x
